≈ marks a conversion by molar mass, not a printed value. Calls of active or inactive are those of the source. No cut-off for these calls is given here.
Assays:
[1] = target: T1, von Hippel-Lindau disease tumor suppressor/Interleukin-1 receptor-associated kinase 4 (Homo sapiens, UniProt Q9NWZ3+P40337); assay: Protac activity at VHL/IRAK4 in human PBMCs assessed as induction of degradation of IRAK4 at 0.1 to 10 uM incubated for 24 hrs by Western blot analysis
Target sequence in this assay (P40337 whole entry, looked up, one chain of several): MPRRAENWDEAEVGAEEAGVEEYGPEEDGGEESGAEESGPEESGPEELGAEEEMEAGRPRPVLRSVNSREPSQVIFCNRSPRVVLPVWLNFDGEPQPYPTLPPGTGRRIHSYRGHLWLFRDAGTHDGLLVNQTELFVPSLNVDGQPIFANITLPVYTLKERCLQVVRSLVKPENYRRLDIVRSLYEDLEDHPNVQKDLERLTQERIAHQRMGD

[2] = target: T2, von Hippel-Lindau disease tumor suppressor/Interleukin-1 receptor-associated kinase 4 (Homo sapiens, UniProt P40337+Q9NWZ3); assay: Protac activity at VHL/IRAK4 in human PBMC assessed as reduction in R848-stimulated IFNgamma preincubated for 18 hrs followed by R848 stimulation and measured after 8 hrs by MSD assay; assay type: protein assay
T2 sequence (P40337 whole entry, one chain of several): as the sequence (P40337 whole entry, looked up, one chain of several) above
Procedure, shortened: (§1)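 PBMCs pretreated 18 h with compound, then stimulated 8 h with R848 (2.5 μg/mL). Secreted cytokines measured by MSD electrochemiluminescence.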

[3] = target: T1, von Hippel-Lindau disease tumor suppressor/Interleukin-1 receptor-associated kinase 4; assay: Protac activity at VHL/IRAK4 in human dermal fibroblast assessed as induction of degradation of IRAK4 incubated for 24 hrs by Western blot analysis; assay type: protein assay
Procedure, shortened: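 Human dermal fibroblasts treated with compound for 24 h. IRAK4 protein measured by Western blot and DC50 derived.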
Target sequence in this assay (P40337 whole entry, one chain of several): as the sequence (P40337 whole entry, looked up, one chain of several) above

[4] = target: T2, von Hippel-Lindau disease tumor suppressor/Interleukin-1 receptor-associated kinase 4; assay: Protac activity at VHL/IRAK4 in human PBMC assessed as reduction in R848-stimulated IL-1beta level preincubated for 18 hrs followed by R848-stimulation and measured after 8 hrs by MSD assay; assay type: protein assay
Procedure, shortened: as §1

[5] = Chromatographic hydrophobicity index, log D of compound at pH 7.4; assay type: physicochemical; details: buffer
[6] = target: T2, von Hippel-Lindau disease tumor suppressor/Interleukin-1 receptor-associated kinase 4; assay: Protac activity at VHL/IRAK4 in human PBMC assessed as reduction in R848-stimulated IL-6 level preincubated for 18 hrs followed by R848 stimulation and measured after 8 hrs by MSD assay; assay type: protein assay
Procedure, shortened: as §1

[7] = target: T2, von Hippel-Lindau disease tumor suppressor/Interleukin-1 receptor-associated kinase 4; assay: Protac activity at VHL/IRAK4 in human PBMC assessed as reduction in R848-stimulated IL-10 level preincubated for 18 hrs followed by R848 stimulation and measured after 8 hrs by MSD assay; assay type: protein assay
Procedure, shortened: as §1

[8] = target: T2, von Hippel-Lindau disease tumor suppressor/Interleukin-1 receptor-associated kinase 4; assay: Protac activity at VHL/IRAK4 in human PBMC assessed as reduction in R848-stimulated TNFalpha level preincubated for 18 hrs followed by R848 stimulation and measured after 8 hrs by MSD assay; assay type: protein assay
Procedure, shortened: as §1

[9] = target: T1, von Hippel-Lindau disease tumor suppressor/Interleukin-1 receptor-associated kinase 4; assay: Protac activity at VHL/IRAK4 in human PBMC assessed as induction of degradation of IRAK4 incubated for 24 hrs by Western blot analysis; assay type: protein assay
Procedure, shortened: (§2)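 PBMCs exposed to rising compound concentrations for 24 h. IRAK4 protein read by Western blot against DMSO-treated cells. Dmax is the maximum degradation observed.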
Target sequence in this assay (P40337 whole entry, one chain of several): as the sequence (P40337 whole entry, looked up, one chain of several) above

[10] = target: T1, von Hippel-Lindau disease tumor suppressor/Interleukin-1 receptor-associated kinase 4; assay: Protac activity at VHL/IRAK4 in human epoxomicin pretreated PBMC assessed as induction of degradation of IRAK4 at 0.01 to 10 uM incubated for 22 hrs by Western blot analysis; assay type: protein assay
Procedure, shortened: (§3)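 PBMCs pretreated 2 h with 10 μM epoxomicin, then given compound for a further 22 h. IRAK4 and p21 (proteasome-inhibition marker) read by Western blot against DMSO-treated cells.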
Target sequence in this assay (P40337 whole entry, looked up, one chain of several): as above

[11] = target: T1, von Hippel-Lindau disease tumor suppressor/Interleukin-1 receptor-associated kinase 4; assay: Protac activity at VHL/IRAK4 in human epoxomicin PBMC assessed as increase in p21 accumulation at 0.01 to 10 uM incubated for 22 hrs by Western blot analysis; assay type: protein assay
Procedure, shortened: as §3
Target sequence in this assay (P40337 whole entry, looked up, one chain of several): as above

[12] = target: T2, von Hippel-Lindau disease tumor suppressor/Interleukin-1 receptor-associated kinase 4; assay: Protac activity at VHL/IRAK4 in human PBMC assessed as reduction in R848-stimulated IL-8 level preincubated for 18 hrs followed by R848 stimulation and measured after 8 hrs by MSD assay; assay type: protein assay
Procedure, shortened: as §1

[13] = target: T1, von Hippel-Lindau disease tumor suppressor/Interleukin-1 receptor-associated kinase 4; assay: Protac activity at VHL/IRAK4 in human dermal fibroblast assessed as reduction in IL-1beta stimulated IL-6 level at 300 nM incubated for 18 hrs followed by IL-1beta stimulation further incubated for 8 hrs by MSD assay; assay type: protein assay
Procedure, shortened: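 Human dermal fibroblasts pretreated 18 h with 300 nM compound, then stimulated 8 h with IL-1β (10 ng/mL). Secreted IL-6 measured. n = 4, mean ± SE.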
Target sequence in this assay (P40337 whole entry, looked up, one chain of several): as above

[14] = Solubility of compound; assay type: physicochemical
[15] = target: Protein cereblon/Interleukin-1 receptor-associated kinase 4 (Homo sapiens) (UniProt Q9NWZ3+Q96SW2); assay: Protac activity at CRBN/IRAK4 in human PBMC assessed as induction of degradation of IRAK4 incubated for 24 hrs by Western blot analysis relative to control; assay type: protein assay
Protein cereblon/Interleukin-1 receptor-associated kinase 4 (Homo sapiens), sequence (Q96SW2 whole entry, looked up, one chain of several): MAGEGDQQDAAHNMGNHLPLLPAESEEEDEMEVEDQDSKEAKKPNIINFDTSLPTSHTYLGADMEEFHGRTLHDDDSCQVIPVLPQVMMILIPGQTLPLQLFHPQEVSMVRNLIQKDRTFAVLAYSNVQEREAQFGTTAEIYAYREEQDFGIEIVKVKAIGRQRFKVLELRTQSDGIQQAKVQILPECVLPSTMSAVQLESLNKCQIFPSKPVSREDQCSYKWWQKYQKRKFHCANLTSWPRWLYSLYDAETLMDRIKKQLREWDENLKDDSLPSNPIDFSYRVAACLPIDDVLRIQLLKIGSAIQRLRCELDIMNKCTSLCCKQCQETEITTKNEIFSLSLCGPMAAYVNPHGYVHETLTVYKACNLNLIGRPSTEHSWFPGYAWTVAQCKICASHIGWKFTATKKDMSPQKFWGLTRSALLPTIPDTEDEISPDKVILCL
Procedure, shortened: as §2

[16] = target: T1, von Hippel-Lindau disease tumor suppressor/Interleukin-1 receptor-associated kinase 4; assay: Protac activity at VHL/IRAK4 in human PBMC assessed as induction of degradation of IRAK4 incubated for 24 hrs by Western blot analysis relative to control; assay type: protein assay
Procedure, shortened: as §2
Target sequence in this assay (P40337 whole entry, looked up, one chain of several): as the sequence (P40337 whole entry, looked up, one chain of several) above

[17] = target: T3, Interleukin-1 receptor-associated kinase 4 (Homo sapiens, UniProt Q9NWZ3); assay: Binding affinity to human IRK4 using myelin basic protein as substrate by [gamma-33P]-ATP assay
T3 sequence (Q9NWZ3 whole entry): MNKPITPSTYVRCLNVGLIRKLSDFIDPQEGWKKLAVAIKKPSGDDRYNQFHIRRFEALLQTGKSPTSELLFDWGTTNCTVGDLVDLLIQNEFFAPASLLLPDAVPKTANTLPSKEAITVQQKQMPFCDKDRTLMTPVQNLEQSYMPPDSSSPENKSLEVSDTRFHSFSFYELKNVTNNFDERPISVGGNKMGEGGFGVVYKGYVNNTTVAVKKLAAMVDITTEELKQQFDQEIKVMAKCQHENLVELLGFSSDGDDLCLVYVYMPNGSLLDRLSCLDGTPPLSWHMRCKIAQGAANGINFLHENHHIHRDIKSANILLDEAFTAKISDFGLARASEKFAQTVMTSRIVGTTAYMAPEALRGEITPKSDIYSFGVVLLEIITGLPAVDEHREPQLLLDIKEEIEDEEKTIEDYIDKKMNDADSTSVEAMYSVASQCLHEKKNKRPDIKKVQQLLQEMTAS

[18] = target: Interleukin-1 receptor-associated kinase 1 (Homo sapiens, UniProt P51617); assay: Binding affinity to human IRK1 using myelin basic protein as substrate by [gamma-33P]-ATP assay
Interleukin-1 receptor-associated kinase 1, sequence (P51617 whole entry): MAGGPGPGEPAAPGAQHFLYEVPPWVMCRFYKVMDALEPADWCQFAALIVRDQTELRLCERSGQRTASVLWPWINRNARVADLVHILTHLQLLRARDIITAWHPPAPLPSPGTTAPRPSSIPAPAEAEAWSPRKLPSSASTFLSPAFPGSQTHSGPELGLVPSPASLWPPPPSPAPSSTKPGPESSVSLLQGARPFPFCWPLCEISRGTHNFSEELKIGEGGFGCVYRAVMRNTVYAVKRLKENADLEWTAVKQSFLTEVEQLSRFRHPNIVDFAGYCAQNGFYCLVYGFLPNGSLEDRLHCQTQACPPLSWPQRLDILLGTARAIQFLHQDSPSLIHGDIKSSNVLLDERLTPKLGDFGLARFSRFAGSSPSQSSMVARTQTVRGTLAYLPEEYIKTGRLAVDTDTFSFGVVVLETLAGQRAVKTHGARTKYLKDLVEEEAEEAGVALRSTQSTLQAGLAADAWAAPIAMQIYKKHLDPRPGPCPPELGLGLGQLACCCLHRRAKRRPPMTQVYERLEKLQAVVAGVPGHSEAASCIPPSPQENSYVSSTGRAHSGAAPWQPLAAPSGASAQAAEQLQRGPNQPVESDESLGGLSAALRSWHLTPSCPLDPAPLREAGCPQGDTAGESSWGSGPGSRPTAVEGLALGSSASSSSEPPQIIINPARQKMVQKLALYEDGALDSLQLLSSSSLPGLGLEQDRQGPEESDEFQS

[19] = target: T1, von Hippel-Lindau disease tumor suppressor/Interleukin-1 receptor-associated kinase 4; assay: Protac activity at VHL/IRAK4 in human PBMC assessed as remaining IRAK4 level at 1 uM incubated for 24 hrs by Western blot analysis relative to control; assay type: protein assay
Procedure, shortened: as §2
Target sequence in this assay (P40337 whole entry, looked up, one chain of several): as the sequence (P40337 whole entry, looked up, one chain of several) above

[20] = target: T1, von Hippel-Lindau disease tumor suppressor/Interleukin-1 receptor-associated kinase 4; assay: Protac activity at VHL/IRAK4 in human PBMC assessed as remaining IRAK4 level at 100 nM incubated for 24 hrs by Western blot analysis relative to control; assay type: protein assay
Procedure, shortened: as §2

[21] = target: T1, von Hippel-Lindau disease tumor suppressor/Interleukin-1 receptor-associated kinase 4; assay: Protac activity at VHL/IRAK4 in human PBMC assessed as remaining IRAK4 level at 300 nM incubated for 24 hrs by Western blot analysis relative to control; assay type: protein assay
Procedure, shortened: as §2

[22] = target: T1, von Hippel-Lindau disease tumor suppressor/Interleukin-1 receptor-associated kinase 4; assay: Protac activity at VHL/IRAK4 in human PBMC assessed as remaining IRAK4 level at 10 uM incubated for 24 hrs by Western blot analysis relative to control; assay type: protein assay
Procedure, shortened: as §2

[23] = target: T1, von Hippel-Lindau disease tumor suppressor/Interleukin-1 receptor-associated kinase 4; assay: Protac activity at VHL/IRAK4 in human PBMC assessed as induction of degradation of IRAK4 at 3 uM incubated for 24 hrs by Western blot analysis relative to control; assay type: protein assay
Procedure, shortened: as §2

[24] = target: E3 ubiquitin-protein ligase XIAP/Interleukin-1 receptor-associated kinase 4 (Homo sapiens) (UniProt Q9NWZ3+P98170); assay: Protac activity at IAP/IRAK4 in human PBMC assessed as induction of degradation of IRAK4 incubated for 24 hrs by Western blot analysis relative to control; assay type: protein assay
E3 ubiquitin-protein ligase XIAP/Interleukin-1 receptor-associated kinase 4 (Homo sapiens), sequence (P98170 whole entry, looked up, one chain of several): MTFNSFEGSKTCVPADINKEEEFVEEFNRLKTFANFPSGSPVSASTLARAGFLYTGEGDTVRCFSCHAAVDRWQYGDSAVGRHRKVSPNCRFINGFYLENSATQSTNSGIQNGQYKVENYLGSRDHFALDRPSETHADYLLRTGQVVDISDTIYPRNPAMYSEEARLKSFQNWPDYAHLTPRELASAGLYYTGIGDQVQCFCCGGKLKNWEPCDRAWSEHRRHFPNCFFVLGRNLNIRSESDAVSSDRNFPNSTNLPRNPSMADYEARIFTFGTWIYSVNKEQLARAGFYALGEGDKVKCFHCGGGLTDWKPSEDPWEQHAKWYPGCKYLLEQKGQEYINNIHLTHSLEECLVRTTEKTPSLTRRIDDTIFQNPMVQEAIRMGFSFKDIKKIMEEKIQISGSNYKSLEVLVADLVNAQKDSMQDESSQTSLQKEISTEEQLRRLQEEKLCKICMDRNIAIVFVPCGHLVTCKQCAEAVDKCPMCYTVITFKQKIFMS
Procedure, shortened: as §2

| Activity [1] | Chromatographic log D at pH 7.4 (ChromLogD) [5] | IC50 [17] [nM] | IC50 [18] [nM] | further results | Compound |
| --- | --- | --- | --- | --- | --- |
| inactive | – | – | – | – | COc1cc2c(OC[C@@H]3CCC(=O)N3)ncc(C#CCCCC(=O)N[C@H](C(=O)N3C[C@H](O)C[C@H]3C(=O)NCc3ccc(-c4scnc4C)cc3)C(C)(C)C)c2cc1C(N)=O |
| – | 4.97 | – | – | IC50 [2]: 31.6 nM; DC50 [3]: 36 nM; IC50 [4]: 39.8 nM; IC50 [6]: 63.1 nM; IC50 [7]: 316 nM; IC50 [8]: 50.1 nM; DC50 [9]: 151 nM; Activity [10]: inactive; Activity [11]: Active; IC50 [12]: 79.4 nM; Activity [13]: inactive; solubility [14]: 5 µM (≈ 5.43 µg/mL) | CC[C@@H]1[C@H](F)C(=O)N[C@@H]1COc1ncc(C#CCN2CCC3(CC2)CCN(c2ncc(C(=O)N[C@H](C(=O)N4C[C@H](O)C[C@H]4C(=O)NCc4ccc(-c5scnc5C)cc4)C(C)(C)C)cn2)CC3)c2cc(C(N)=O)c(OC)cc12 |
| inactive | – | – | – | Emax [15]: 0% | COc1cc2c(OC[C@@H]3CCC(=O)N3)ncc(C#CCOCCOCCOCCOc3cccc4c3C(=O)N(C3CCC(=O)NC3=O)C4=O)c2cc1C(N)=O (some centres not stated) |
| inactive | 3.18 | 0.29 | > 10000 | Emax [16]: 0% | COc1cc2c(OC[C@@H]3CCC(=O)N3)ncc(C#CCOCCOCCOCCC(=O)N[C@H](C(=O)N3C[C@H](O)C[C@H]3C(=O)NCc3ccc(-c4scnc4C)cc3)C(C)(C)C)c2cc1C(N)=O |
| – | 6.44 | – | – | DC50 [9]: 259 nM; solubility [14]: < 1 µM | CC[C@@H]1[C@H](F)C(=O)N[C@@H]1COc1ncc(C#CCCCCCCCCCCC(=O)N[C@H](C(=O)N2CC(O)CC2C(=O)NCc2ccc(-c3scnc3C)cc2)C(C)(C)C)c2cc(C(N)=O)c(OC)cc12 (single isomer, unassigned) |
| – | 2.1 | 2.1 | > 10000 | – | COc1cc2c(OC[C@@H]3CCC(=O)N3)ncc(Br)c2cc1C(N)=O |
| – | 5.82 | 0.099 | > 10000 | Activity [19]: 81%; Activity [20]: 101%; Activity [21]: 80%; Activity [22]: 65%; Emax [23]: 50% | COc1cc2c(OC[C@@H]3CCC(=O)N3)ncc(C#CCCCCCCCCCCC(=O)N[C@H](C(=O)N3C[C@H](O)C[C@H]3C(=O)NCc3ccc(-c4scnc4C)cc3)C(C)(C)C)c2cc1C(N)=O |
| inactive | – | – | – | – | COc1cc2c(OC[C@@H]3CCC(=O)N3)ncc(C#CCCC(=O)N[C@H](C(=O)N3C[C@H](O)C[C@H]3C(=O)NCc3ccc(-c4scnc4C)cc3)C(C)(C)C)c2cc1C(N)=O |
| inactive | 6.01 | 2.5 | > 10000 | Emax [15]: 0% | COc1cc2c(OC[C@@H]3CCC(=O)N3)ncc(C#CCCCCCCCCCCOc3cccc4c3C(=O)N(C3CCC(=O)NC3=O)C4=O)c2cc1C(N)=O (some centres not stated) |
| inactive | 3.79 | 0.022 | > 10000 | Emax [24]: 0% | CN[C@@H](C)C(=O)N[C@H](C(=O)N1C[C@@H](NC(=O)CCOCCOCCOCC#Cc2cnc(OC[C@@H]3CCC(=O)N3)c3cc(OC)c(C(N)=O)cc23)C[C@H]1C(=O)N[C@@H]1CCCc2ccccc21)C1CCCCC1 |
| inactive | 6.56 | 21 | 6940 | Emax [24]: 0% | CN[C@@H](C)C(=O)N[C@H](C(=O)N1C[C@@H](NC(=O)CCCCCCCCCCC#Cc2cnc(OC[C@@H]3CCC(=O)N3)c3cc(OC)c(C(N)=O)cc23)C[C@H]1C(=O)N[C@@H]1CCCc2ccccc21)C1CCCCC1 |
| – | – | – | – | Activity [13]: inactive | CC[C@@H]1[C@H](F)C(=O)N[C@@H]1COc1nccc2cc(C(N)=O)c(OC)cc12 |
